pIC50: −log10 of the molar value. One block for each molecule: values may come before it.
Experiments:
[1] = system: HepG2 ARE-luciferase reporter cells; assay: ARE-luciferase activity assay; format: cell-based; details: 48 h, 14: maximum at 1 μM
[2] = system: NQO1, TALDO1, and GCLM mRNA in BEAS-2B cells; assay: Quantitative RT-PCR of antioxidant genes in BEAS-2B cells; format: cell-based, human; details: 0.13 μM, 48 h
How it was run: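 BEAS-2B cells were treated with 0.13 μM test compound for 48 h. RNA was extracted, reverse transcribed (SuperScript IV) and quantified by SYBR Green qPCR. Expression was normalized to 18S by the delta-delta-Ct method. Three independent experiments, each in technical triplicate; mean and S.D.; unpaired t-test.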

BEAS-2B cells proteome = assay: Label-free quantitative MS proteomics in BEAS-2B cells; format: cell-based, human; details: 0.13 μM, 48 h, vs DMSO
How it was run: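 BEAS-2B cells received DMSO or 0.13 μM test compound for 48 h, then were lysed in 5% SDS/50 mM TEAB. 20 μg protein was processed on S-traps (chloroacetamide alkylation), digested with trypsin/Lys-C and cleaned on SDB stage tips. About 100 ng peptide ran on a 48 min C18 gradient, timsTOF DIA-PASEF. Library-free search against human UniProt, 1% precursor FDR, MaxLFQ quantitation. Hits: >1.5-fold versus DMSO, adjusted P <0.01.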

BEAS-2B cells = assay: Flow cytometric detection of cell viability after tBHP; format: cell-based, human; details: 50 μM tBHP
How it was run: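 BEAS-2B cells (LHC-9 with pen/strep) were seeded at 1.2 × 10⁴ cells/well overnight, pre-treated with test compound for 24 h, then given 50 μM tBHP for 24 h. Harvested cells were stained with 1 μg/mL propidium iodide. Gating used FSC-A/SSC-A to exclude debris and FSC-H/FSC-A to exclude doublets. Viability was % PI-negative cells. Three independent assays, single points each; mean and S.D.; unpaired t-test.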

[3] = biological target: recombinant KEAP1-Kelch domain (Homo sapiens, UniProt Q14145); assay: biochemical; format: binding
Sequence of recombinant KEAP1-Kelch domain (Q14145 312-624): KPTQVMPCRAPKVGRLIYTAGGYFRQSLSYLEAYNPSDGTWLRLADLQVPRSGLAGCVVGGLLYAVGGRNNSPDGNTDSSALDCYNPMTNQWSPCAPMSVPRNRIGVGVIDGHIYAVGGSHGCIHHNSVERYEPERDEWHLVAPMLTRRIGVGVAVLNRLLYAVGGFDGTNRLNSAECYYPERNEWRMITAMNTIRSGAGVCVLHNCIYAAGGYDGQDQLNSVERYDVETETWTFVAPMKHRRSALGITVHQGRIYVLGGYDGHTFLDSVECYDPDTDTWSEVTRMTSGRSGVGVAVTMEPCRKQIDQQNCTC

KEAP1 in HEK293T cells = KEAP1 in HEK293T cells (Homo sapiens, UniProt Q14145); assay: KEAP1 degradation in HEK293T cells; format: cell-based
Sequence of KEAP1 in HEK293T cells (Q14145 whole entry): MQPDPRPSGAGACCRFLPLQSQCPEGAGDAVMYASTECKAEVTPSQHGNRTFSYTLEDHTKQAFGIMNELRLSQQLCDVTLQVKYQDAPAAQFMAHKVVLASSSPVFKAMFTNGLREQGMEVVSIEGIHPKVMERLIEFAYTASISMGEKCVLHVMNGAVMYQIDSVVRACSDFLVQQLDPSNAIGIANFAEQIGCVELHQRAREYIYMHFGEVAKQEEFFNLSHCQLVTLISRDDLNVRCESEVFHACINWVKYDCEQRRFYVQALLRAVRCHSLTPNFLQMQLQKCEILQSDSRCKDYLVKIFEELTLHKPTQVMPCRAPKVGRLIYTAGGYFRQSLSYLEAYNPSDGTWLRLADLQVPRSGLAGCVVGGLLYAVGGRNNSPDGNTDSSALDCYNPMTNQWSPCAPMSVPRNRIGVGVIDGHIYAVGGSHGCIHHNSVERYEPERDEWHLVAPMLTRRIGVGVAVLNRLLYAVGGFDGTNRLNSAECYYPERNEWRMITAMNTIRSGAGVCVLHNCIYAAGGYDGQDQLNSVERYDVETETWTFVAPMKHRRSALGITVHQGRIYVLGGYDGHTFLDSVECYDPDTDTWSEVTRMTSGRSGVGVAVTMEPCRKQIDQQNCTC

KEAP1 in BEAS-2B cells = KEAP1 in BEAS-2B cells (Homo sapiens, UniProt Q14145); assay: KEAP1 degradation in BEAS-2B cells; format: cell-based
Sequence of KEAP1 in BEAS-2B cells (Q14145 whole entry): as above

KEAP1 in HCA7 cells = KEAP1 in HCA7 cells (Homo sapiens, UniProt Q14145); assay: KEAP1 degradation in HCA7 cells; format: cell-based; details: 48 h
Sequence of KEAP1 in HCA7 cells (Q14145 whole entry): as above
How it was run: (§1)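 HEK293T, HCA7 and A549 cells were grown in DMEM with 10% FBS and pen/strep; BEAS-2B in LHC-9 with pen/strep; all at 37 °C, 10% CO₂. Cells were exposed to test compound for 48 h, lysed, run on 4–12% SDS-PAGE and transferred to nitrocellulose. Blocking was 5% skim milk for 1 h at RT. Probes were anti-KEAP1, CRBN, NQO1 or HO-1, with HRP anti-β-actin loading control and HRP secondaries. Blots represent 3 independent experiments.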

[4] = biological target: KEAP1 (G333C mutation in the KEAP1-Kelch domain) in A549 cells (Homo sapiens, UniProt Q14145, G333C); assay: KEAP1 degradation in A549 cells; format: cell-based; details: 48 h
Sequence of KEAP1 (G333C mutation in the KEAP1-Kelch domain) in A549 cells (Q14145 whole entry G333C, the tested form may be a part): as the sequence (Q14145 whole entry) above, with G333C counted along it
How it was run: as §1

CRBN = CRBN (Homo sapiens, UniProt Q96SW2); assay: CRBN levels by immunoblotting; format: cell-based; details: HEK293T, HCA7, BEAS-2B, and A549 cells, 48 h
Sequence of CRBN (Q96SW2 whole entry): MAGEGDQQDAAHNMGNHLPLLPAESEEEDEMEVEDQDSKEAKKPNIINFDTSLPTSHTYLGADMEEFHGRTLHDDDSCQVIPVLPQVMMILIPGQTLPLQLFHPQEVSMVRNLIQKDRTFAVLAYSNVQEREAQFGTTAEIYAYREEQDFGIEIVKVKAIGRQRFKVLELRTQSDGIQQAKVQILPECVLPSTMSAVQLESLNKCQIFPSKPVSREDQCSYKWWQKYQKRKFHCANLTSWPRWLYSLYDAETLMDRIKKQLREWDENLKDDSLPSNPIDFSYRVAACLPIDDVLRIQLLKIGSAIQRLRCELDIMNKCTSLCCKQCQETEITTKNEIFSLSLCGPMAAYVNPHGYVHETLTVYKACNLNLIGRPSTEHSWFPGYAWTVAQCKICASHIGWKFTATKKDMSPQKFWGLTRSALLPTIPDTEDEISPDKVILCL
How it was run: as §1

[5] = system: NRF2 downstream targets, NQO1 and HO-1; assay: NQO1 and HO-1 protein levels in HEK293T and HCA7 cell lines; format: cell-based; details: 48 h
How it was run: as §1

[6] = system: NQO1 and GCLM in BEAS-2B cells; assay: NQO1 and GCLM protein expression in BEAS-2B cells; format: cell-based, human; details: 48 h, all tested concentrations

Compound: COc1cc(C(CC(=O)O)c2ccc(C)c(CN3C[C@@H](C)Oc4ccccc4S3(=O)=O)c2)cc2nnn(C)c12 (stereo partly drawn) [Compound 2, 3-(7-Methoxy-1-methyl-1H-benzo[d][1,2,3]triazol-5-yl)-3-(4-methyl-3-(((R)-4-methyl-1,1-dioxido-3,4-dihydro-2H-benzo[b][1,4,5]oxathiazepin-2-yl)methyl)phenyl)propanoic acid]
induction of luciferase signal compared to the DMSO control group [1]: 5- to 6 fold
mRNA induction of GCLM [2]: 2 fold
mRNA induction of NQO1 [2]: 4 fold
mRNA induction of TALDO1 [2]: 2 fold
ABHD4 abundance (proteomics) (BEAS-2B cells proteome): not upregulated
abundance of KEAP1 (proteomics) (BEAS-2B cells proteome): did not affect KEAP1 expression
rescue of cell viability from tBHP, comparison of 14 and 2 (BEAS-2B cells; between 500 and 16 nM): equal potent

pIC50 [3]: 7.34
KEAP1 degradation / expression (KEAP1 in HEK293T cells; HEK293T cells, 48 h): robust degradation of KEAP1
hook effect observed at concentrations higher than (KEAP1 in HEK293T cells; HEK293T cells, dose titration 0.01–8 μM, 24 h): higher than 1 μM
Dmax at 1 µM (KEAP1 in HEK293T cells; HEK-293T, read-out: maximum degradation (Dmax)): 94%
Dmax at 0.0625 µM (KEAP1 in BEAS-2B cells): 90%
KEAP1 degradation / expression (KEAP1 in HCA7 cells): robust degradation of KEAP1
KEAP1 degradation [4]: did not degrade KEAP1
CRBN levels (CRBN): no change in CRBN levels
Compound: Cc1ccc(C(CC(=O)O)c2cc(OCCCCCCCNc3cccc4c3C(=O)N(C3CCC(=O)NC3=O)C4=O)c3c(c2)nnn3C)cc1CN1C[C@@H](C)Oc2ccccc2S1(=O)=O (stereo partly drawn) [Compound 14, 3-(7-((7-((2-(2,6-Dioxopiperidin-3-yl)-1,3-dioxoisoindolin-4-yl)amino)heptyl)oxy)-1-methyl-1H-benzo[d][1,2,3]triazol-5-yl)-3-(4-methyl-3-(((R)-4-methyl-1,1-dioxido-3,4-dihydro-2H-benzo[b][1,4,5]oxathiazepin-2-yl)methyl)phenyl)propanoic acid]
KEAP1 degradation at longer time points (KEAP1 in HEK293T cells; HEK293T cells, 48 h and 72 h, comparison of 8 and 14): degraded KEAP1 more efficiently at 48 and 72 h compared to 8
HO-1 protein expression [5]: upregulated
NQO1 protein expression [5]: upregulated
induction of luciferase signal compared to the DMSO control group [1]: 3.5 fold
increased expression of NQO1 and GCLM, compared with KEAP1 inhibitor 2 [6]: equipotent
mRNA induction of GCLM [2]: 2 fold
mRNA induction of NQO1 [2]: 4 fold
mRNA induction of TALDO1 [2]: 2 fold
ABHD4 abundance (proteomics) (BEAS-2B cells proteome): significantly upregulated
ZFP91 abundance (proteomics) (BEAS-2B cells proteome): Off-target degradation of ZFP91
abundance of KEAP1 (proteomics) (BEAS-2B cells proteome): significantly reduced the abundance of KEAP1
abundance of other Kelch domain proteins KBTBD4, KLHDC2, and KLHL11 (proteomics) (BEAS-2B cells proteome): not impacted
rescue of cell viability from tBHP, comparison of 14 and 2 (BEAS-2B cells; between 500 and 16 nM): equal potent
rescue of cell viability from tBHP, comparison of 14 and 2 (BEAS-2B cells; concentrations lower than 16 nM): less effective

Source: publication PMC9720105 (Redox Biology, 2022)
